Laboratory results reported in the M2OR odorant receptor database.

These molecules were tested against T1, OR5M3 (Homo sapiens) (UniProt Q8NGP4). Settings: stereoisomer not certain.
T1 sequence (whole entry): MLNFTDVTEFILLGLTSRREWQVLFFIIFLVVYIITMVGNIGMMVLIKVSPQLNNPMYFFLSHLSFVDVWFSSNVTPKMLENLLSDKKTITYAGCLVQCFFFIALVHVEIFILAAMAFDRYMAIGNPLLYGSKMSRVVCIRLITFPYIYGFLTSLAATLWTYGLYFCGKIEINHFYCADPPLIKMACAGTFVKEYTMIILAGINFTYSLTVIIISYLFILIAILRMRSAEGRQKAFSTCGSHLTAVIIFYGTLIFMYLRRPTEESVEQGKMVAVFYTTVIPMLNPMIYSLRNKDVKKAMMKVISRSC
Summary of the method: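 Each entry records the cell line, G-protein, co-transfected protein and tags used. Methods varied with the source, often transient luciferase assays in mammalian cell lines. A receptor–molecule pair is called responsive (active) if the original authors judged its signal statistically different from baseline and non-responsive (inactive) otherwise.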

SMILES | odorant receptor agonist call
C=CCSSCC=C | inactive
NCC(=O)c1ccccc1 | inactive
Cc1ccccc1O | inactive
SCc1ccco1 | inactive
Cc1c([N+](=O)[O-])c(C)c([N+](=O)[O-])c(C(C)(C)C)c1[N+](=O)[O-] | inactive
C=CCc1ccc(OC)cc1 | inactive
O=Cc1ccc2c(c1)OCO2 | inactive
COc1ccc(C=O)cc1 | inactive
C=CCOC(=O)Cc1ccccc1 | inactive
CSSC | inactive
Cc1ccc(O)c(C)c1 | inactive
CCOC(=O)Cc1ccccc1 | inactive
